IDE cell activ: boosts human insulin-degrading enzyme activity in HEK cells | AID 493087 | activation, % at 5.96 µM | FAbeta-B cleavage, fluorescence polarization; 0% vehicle, 100% cell-free pure enzyme wells | 340,000 compounds, 0.073% hits | P14735;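 active = activation above the mean of all tested compounds plus 3 SD, set per screening campaign, cut at about 17% in these data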
CSN deneddyl inh: CSN deneddylation inhibition | Q92905 | Purified CSN, SCF-Nedd8-OG deneddylation, fluorescence polarization | inhibition, % at 12.5 µM | 360,000 compounds, 0.38% hits;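 active = pattern-corrected inhibition above about 35%, with an unprinted fluorescence ratio check between 0.5 and 1.5, limit read from the data, passing the limit was not always enough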
Target sequence (Q92905 whole entry, looked up, one chain of several): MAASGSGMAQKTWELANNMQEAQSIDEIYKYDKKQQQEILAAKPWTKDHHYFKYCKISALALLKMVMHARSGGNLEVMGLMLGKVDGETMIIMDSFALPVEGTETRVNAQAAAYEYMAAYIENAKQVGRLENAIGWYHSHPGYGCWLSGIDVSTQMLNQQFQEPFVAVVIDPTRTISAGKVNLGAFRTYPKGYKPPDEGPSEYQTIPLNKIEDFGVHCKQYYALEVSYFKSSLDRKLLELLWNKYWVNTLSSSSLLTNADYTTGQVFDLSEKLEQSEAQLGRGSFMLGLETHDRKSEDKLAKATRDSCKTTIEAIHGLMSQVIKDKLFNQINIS
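Detection – fluorescence polarization · System – HEK293T-derived human Csn5 enzyme · Controls – substrate-only high control, full reaction low control · Timing – 90 min, room temperature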
TPT1 inh: C. albicans TPT1 enzyme inhibition | recombinant caTPT1, FP RNA substrate dephosphorylation | inhibition, % at 5 µM | 300,000 compounds, 0.81% hits;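 active = inhibition above the mean of all tested compounds plus 3 SD, set per screening campaign, cut at about 24% in these data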
IDE cell inh: inhibits human insulin-degrading enzyme in HEK cells | FAbetaB cleavage, fluorescence polarization | 320,000 compounds, 0.41% hits | AID 434962 | inhibition, % at 5.59 µM | P14735;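 active = percent inhibition above the average of all tested compounds plus 3 SD, set per screening campaign, cut at about 16% in these data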;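 also: IDE supplied by intact live HEK cells; FP after avidin binding of uncleaved biotin substrate so inhibition keeps polarization high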
HNF4A DNA FP: change in binding of human HNF4 alpha to DNA; P41235; HNF4a-FITC DNA binding, fluorescence polarization, 1 h; activity change, % at 10 µM; 360,000 compounds, 0.3% hits; in the data active = activity change above about 30%, passing the limit was not always enough
TPT1 inh confirm: TPT1 (C. albicans) inhibition, confirmation; shares compounds with TPT1 inh; recombinant caTPT1, fluorescence polarization, RNase T1 coupled; inhibition, % at 5 µM; 2,400 compounds, 74% hits; AID 2149;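 active = inhibition above the primary screen limit, the mean inhibition of all tested compounds plus 3 SD, cut at about 25% in these data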
RNase T1 counter: RNase T1 inhibition in TPT1 counter-screen; shares compounds with TPT1 inh; RNase T1 cleavage, fluorescence polarization, 1536-well; inhibition, % at 5 µM; 2,400 compounds, 83% hits; AID 2153;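 active = inhibition above the solvent-only control well mean plus 3 SD, limit set per screening run, cut at about 23% in these data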;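 also: inhibitors block cleavage so intact labeled substrate keeps polarization high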
Target sequence (P00651 whole entry, looked up): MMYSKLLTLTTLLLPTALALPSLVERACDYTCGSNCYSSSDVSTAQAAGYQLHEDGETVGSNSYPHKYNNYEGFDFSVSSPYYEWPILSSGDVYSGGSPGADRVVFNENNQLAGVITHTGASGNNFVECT
A number is an active result; - = inactive; . = not tested or not shown. The list is not random: actives were taken first. Their share in the collection is about 1.4%.

SMILES	IDE cell activ	CSN deneddyl inh	TPT1 inh	IDE cell inh	HNF4A DNA FP	TPT1 inh confirm	RNase T1 counter
Cc1ccc(O)c(NC(=O)c2noc3c2CCCCC3)c1	-	-	25	-	-	-	-
Cc1ccc(/C=C(\C#N)C(=O)Nc2c(C)cccc2C)s1	-	35	30	-	-	41	53
O=C1Nc2ccccc2C(=O)N(Cc2ccccc2)C1C(=O)NC1CC1 (stereo not drawn)	.	-	.	.	-	.	.
N=c1oc2cc(O)ccc2cc1C(=O)Nc1ccccn1	.	.	29	-	.	-	-
O=C(COC(=O)/C=C/c1ccc(F)cc1)NC1CCCCCC1	-	-	.	-	-	.	.
COCCNc1nc(-c2ccccc2F)c2sc(-c3ccccc3)cc2n1	.	-	.	.	-	.	.
Oc1ccccc1-c1cc(-c2ccco2)[nH]n1	-	-	-	-	-	.	.
COc1ccccc1NS(=O)(=O)c1cccc(NC(=O)C2CC(=O)N(Cc3ccccc3)C2)c1 (stereo not drawn)	-	-	-	-	-	.	.
O=C1c2cccc3c(N4CCCCC4)ccc(c23)C(=O)N1CCO	-	-	50	51	-	-	-
C#Cc1cccc(Nc2nc(NCc3ccccc3)nc3ccsc23)c1	.	-	.	.	-	.	.
O=C1C2C3C=CC(C3)C2C(=O)N1CC1CCCO1 (stereo not drawn)	-	-	-	-	-	.	.
Cc1ccc(/C=C2\Sc3ccccc3C2=O)s1	-	-	44	-	-	58	70
CC(C)c1ccc(C2C3CSCC=C3C(C#N)=C(N)C2(C#N)C#N)cc1 (stereo not drawn)	.	.	36	-	.	38	48
COc1ccccc1/C=C/C=C1\Oc2c(ccc(O)c2CN2CCN(CCO)CC2)C1=O	-	-	39	-	40	46	54
Cc1cccc(N=C2NC(=O)/C(=C/c3cccn3C)S2)c1C	-	-	25	-	-	37	49
CCCCn1c(SCC(=O)N2CCC(C)CC2)nc2ccsc2c1=O	-	-	-	-	-	.	.
O=C(COc1cccc(Cl)c1)Nc1nc(-c2ccc(S(=O)(=O)N3CCOCC3)cc2)cs1	-	-	.	.	-	.	.
CCC(C)NC(=O)c1cc2c(=O)[nH]c3ccc(C)cc3c2s1 (stereo not drawn)	-	-	29	-	-	-	-
COC(=O)N1c2ccccc2C=Cc2ccccc21	-	-	-	-	-	.	.
CCN(CC)S(=O)(=O)c1ccc(NC(=O)COC(=O)CNC(=O)C2CCCCC2)cc1	-	-	.	.	-	.	.
CC(=O)/C(N=Nc1cc(C)ccc1O)=C(\C)O	-	-	44	-	-	29	48
Cc1cc(Br)ccc1OCCN1CC(C)OC(C)C1 (stereo not drawn)	-	-	48	-	-	-	-
Cc1ccc(N=C2NC(=O)/C(=C/c3cccs3)S2)cc1C	-	-	30	-	-	46	59
Cc1cc2c(c(=O)o1)C1(C(=O)N(CC(=O)O)c3ccccc31)C(C#N)=C(N)O2 (stereo not drawn)	-	-	37	-	-	42	49
Cc1ccc(N(C(=O)CNC(=O)c2ccco2)C(C(=O)NC2CCCC2)c2cccnc2)c(C)c1 (stereo not drawn)	-	-	-	-	-	.	.
SMILES	IDE cell activ	CSN deneddyl inh	TPT1 inh	IDE cell inh	HNF4A DNA FP	TPT1 inh confirm	RNase T1 counter
O=C(c1ccccc1)C1C(c2ccccc2)C1[N+](=O)[O-] (stereo not drawn)	-	-	-	-	-	.	.
CC(=O)Nc1ccc(/C=C2\Sc3ccccc3C2=O)cc1	-	-	35	-	-	41	46
O=C(N/N=C/c1sc2ccccc2c1O)c1cccc2ccccc12	-	-	136	-	75	143	134
Cc1ccc(-c2ccc(/C=C3\SC(N4CCOCC4)=NC3=O)o2)cc1	-	-	48	-	51	52	62
Cc1cc(Br)ccc1OCCN1CCCC1	-	-	-	-	-	.	.
COc1ccc(-c2csc(NC(=O)CCNC(=O)c3ccco3)n2)cc1	.	-	.	.	-	.	.
COC(=O)[C@]12CCCCC=C1N(Cc1cccc3ccccc13)C(=O)[C@H](CC(=O)NCCCN1CCCC1=O)C2	.	-	.	.	-	.	.
N#Cc1c(N)n(CCNC(=O)c2ccc(Cl)cc2)c2nc3ccccc3nc12	-	-	27	-	-	-	30
O=C(CCOc1ccccc1)Nc1ccnn1C1CCN(CCc2ccccc2)CC1	-	-	-	-	-	.	.
O=C(C[n+]1cc(Br)cc2ccccc21)c1ccc(Br)cc1	-	-	27	-	-	36	48
COc1ccc(NC(=O)C2Cc3c(-c4cccc(C(N)=O)c4)ccnc3O2)cc1 (stereo not drawn)	.	-	.	.	-	.	.
Cc1cc(SCC(=O)NCC2CCCO2)nc2ccccc12 (stereo not drawn)	-	-	30	-	-	55	67
Nc1ncnc2c1ncn2[C@@H]1O[C@H](C(=O)NCc2ccc(OC(F)(F)F)cc2)[C@@H](O)[C@H]1O	.	-	.	.	-	.	.
CCOC(=O)NC(=O)/C(C#N)=C/c1ccc(N(C)C)cc1	.	-	99	-	56	115	125
COc1cccc2cc(C(=O)C3=C(O)C(=O)N(c4cc(C)on4)C3c3cccs3)oc12 (stereo not drawn)	-	-	31	-	-	-	36
COc1ccc(CNC(=O)COC(=O)c2ccc(Br)o2)cc1	-	-	.	-	-	.	.
Cc1ccc(CNc2ccc3c(c2)OCO3)c(C)c1	.	.	26	-	.	-	35
CCCc1cc(-n2ccnc2)n2c(nc3ccccc32)c1C#N	-	-	118	-	59	102	104
CC(=O)c1cccc(NC(=O)CNC(=O)c2sc3ccccc3c2Cl)c1	-	-	29	-	-	45	57
CCn1c(SCC(=O)N(C)CC(=O)Nc2ccc(F)c(F)c2F)nnc1-c1ccco1	-	-	-	-	-	.	.
O=C(O)c1ccccc1N/N=C\c1ccnc2ccccc12	-	-	24	-	-	-	30
O=C1C(CCc2ccccc2)ON=C(c2cnccn2)N1Cc1ccc(F)cc1 (stereo not drawn)	.	-	.	.	-	.	.
NC(=O)c1cc[n+](CC2=C(C(=O)O)N3C(=O)[C@@H](NC(=O)C(c4ccccc4)S(=O)(=O)[O-])[C@H]3SC2)cc1 (stereo partly drawn)	-	-	41	-	-	39	-
NNC(=O)COc1ccc(-c2nccc(-c3ccc(F)cc3)n2)cc1	-	-	-	-	-	.	.
COCCNCC(=O)Nc1ccc(OC(F)(F)F)cc1	-	-	62	-	-	-	-
Cc1ccc(C(=O)Nc2ccccc2N2CCCC2)cc1	-	-	-	-	-	.	.
COc1ccc2nc(Nc3nc(C)c(CCC(C)C)c(=O)[nH]3)nc(C)c2c1	-	-	25	-	-	-	-

Screens from PubChem.
